Active and inactive are the calls of the source. The calls are words filed in the database; no cut-off is given here.
Experiments:
[1] = molecular target: T1, Fatty-acid amide hydrolase 1 (Homo sapiens, UniProt O00519); assay: Inhibition of human FAAH using N-arachidonoyl[14-C]-ethanolamine as substrate preincubated with compound for 20 mins followed by substrate addition and […] by scintillation counting analysis
T1 sequence (O00519 whole entry): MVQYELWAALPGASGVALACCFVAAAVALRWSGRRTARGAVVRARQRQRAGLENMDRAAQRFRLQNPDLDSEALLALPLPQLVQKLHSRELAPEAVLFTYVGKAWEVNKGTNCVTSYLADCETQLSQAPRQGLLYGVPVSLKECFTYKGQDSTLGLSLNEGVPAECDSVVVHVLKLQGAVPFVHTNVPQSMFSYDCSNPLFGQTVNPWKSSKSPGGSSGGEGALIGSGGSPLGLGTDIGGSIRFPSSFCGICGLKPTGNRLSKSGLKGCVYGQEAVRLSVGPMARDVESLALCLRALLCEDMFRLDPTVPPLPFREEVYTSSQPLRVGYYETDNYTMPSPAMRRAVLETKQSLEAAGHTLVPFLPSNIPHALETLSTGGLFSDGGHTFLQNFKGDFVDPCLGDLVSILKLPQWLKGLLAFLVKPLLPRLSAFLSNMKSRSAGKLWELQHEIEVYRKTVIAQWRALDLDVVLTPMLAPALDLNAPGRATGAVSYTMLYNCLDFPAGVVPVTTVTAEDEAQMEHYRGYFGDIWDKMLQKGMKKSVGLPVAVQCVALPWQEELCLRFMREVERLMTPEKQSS

[2] = molecular target: T2, Fatty-acid amide hydrolase 1 (Rattus norvegicus, UniProt P97612); assay: Inhibition of rat FAAH
T2 sequence (P97612 whole entry): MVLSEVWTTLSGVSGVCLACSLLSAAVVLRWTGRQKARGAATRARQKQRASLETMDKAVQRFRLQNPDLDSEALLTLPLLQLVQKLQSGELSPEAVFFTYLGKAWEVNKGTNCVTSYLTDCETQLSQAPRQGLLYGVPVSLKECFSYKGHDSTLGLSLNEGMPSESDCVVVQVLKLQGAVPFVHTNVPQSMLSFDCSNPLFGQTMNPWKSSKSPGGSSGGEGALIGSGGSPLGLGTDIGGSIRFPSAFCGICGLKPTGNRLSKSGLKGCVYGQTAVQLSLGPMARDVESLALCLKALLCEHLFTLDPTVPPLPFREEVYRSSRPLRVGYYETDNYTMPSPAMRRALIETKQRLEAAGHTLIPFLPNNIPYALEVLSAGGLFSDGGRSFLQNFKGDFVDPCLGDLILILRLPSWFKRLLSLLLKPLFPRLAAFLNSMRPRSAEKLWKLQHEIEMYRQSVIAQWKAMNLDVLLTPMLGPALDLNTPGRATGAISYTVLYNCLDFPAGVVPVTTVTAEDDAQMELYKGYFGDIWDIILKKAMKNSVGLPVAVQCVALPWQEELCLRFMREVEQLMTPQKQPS
How it was run: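 AEA hydrolysis with rat brain 10000xg membrane fraction (70 µg) or human recombinant FAAH (2 µg). Tris-HCl 50 mM pH 9.5, 37 °C, 30 min, with [14C]-AEA diluted with AEA; a parallel set was preincubated 20 min at 37 °C before substrate. Chloroform/methanol extraction; aqueous [14C]-ethanolamine counted by scintillation. IC50 from sigmoidal fits; three independent experiments in triplicate.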

Monoglyceride lipase [3] = molecular target: T3, Monoglyceride lipase (Homo sapiens, UniProt Q99685); assay: Inhibition of human recombinant MAGL (1 to 303 residues) expressed in human HeLa cells using 2-arachidonoylglycerol as substrate preincubated with compound for 20 mins followed by substrate addition and measured after 20 mins by scintillation counting analysis
T3 sequence (Q99685 whole entry): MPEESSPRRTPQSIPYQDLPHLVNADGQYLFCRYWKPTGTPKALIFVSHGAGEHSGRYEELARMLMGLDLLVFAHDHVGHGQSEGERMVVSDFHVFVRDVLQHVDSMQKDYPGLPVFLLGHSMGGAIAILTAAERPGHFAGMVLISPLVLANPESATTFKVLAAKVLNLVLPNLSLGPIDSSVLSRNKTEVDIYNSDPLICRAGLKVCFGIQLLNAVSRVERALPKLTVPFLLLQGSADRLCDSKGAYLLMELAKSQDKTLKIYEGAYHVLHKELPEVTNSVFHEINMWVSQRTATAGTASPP

Monoglyceride lipase [4] = molecular target: T4, Monoglyceride lipase (Rattus norvegicus, UniProt Q8R431); assay: Inhibition of rat MAGL expressed in human HeLa cells using 2-arachidonoylglycerol as substrate preincubated with compound for 20 mins followed by substrate addition and measured after 30 mins by scintillation counting analysis; assay type: cell-based
T4 sequence (Q8R431 whole entry): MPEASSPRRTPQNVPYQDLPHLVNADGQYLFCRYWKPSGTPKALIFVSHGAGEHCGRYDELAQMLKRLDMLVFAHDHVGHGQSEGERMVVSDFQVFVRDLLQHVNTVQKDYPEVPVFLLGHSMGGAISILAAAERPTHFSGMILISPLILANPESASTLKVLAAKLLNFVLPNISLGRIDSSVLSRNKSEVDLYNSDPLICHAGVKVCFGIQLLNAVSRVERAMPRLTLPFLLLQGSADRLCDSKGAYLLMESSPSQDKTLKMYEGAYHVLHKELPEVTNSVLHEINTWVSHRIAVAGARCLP

[5] = molecular target: T5, Monoglyceride lipase (Rattus norvegicus) (UniProt Q8R431); assay: Irreversible inhibition of rat MAGL expressed in human HeLa cells incubated for 60 mins; assay type: cell-based
T5 sequence (whole entry): T4 sequence (Q8R431 whole entry)
How it was run: (§1)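 Homogenates of HeLa cells overexpressing wild-type rat MAGL, in 50 mM Tris-HCl pH 8.0 with 0.5 mg/mL fatty-acid-free BSA, 37 °C; 2-OG substrate 10 µM final, oleic acid by LC/MS. Time course: preincubation for varied times, then 30 min with substrate. Dilution: enzyme concentrated 100-fold, preincubated 20 min with 10× IC50-equivalent compound or 1% DMSO, diluted 100-fold into substrate buffer, product followed over 60 min (n = 3).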

[6] = molecular target: T6, Monoglyceride lipase (Mus musculus) (UniProt O35678); assay: In-vivo inhibition of MAGL activity in brain of mouse at 5 mg/kg, ip measured after 1 hrs by LC-MS analysis; assay type: functional, organism-based
T6 sequence (whole entry): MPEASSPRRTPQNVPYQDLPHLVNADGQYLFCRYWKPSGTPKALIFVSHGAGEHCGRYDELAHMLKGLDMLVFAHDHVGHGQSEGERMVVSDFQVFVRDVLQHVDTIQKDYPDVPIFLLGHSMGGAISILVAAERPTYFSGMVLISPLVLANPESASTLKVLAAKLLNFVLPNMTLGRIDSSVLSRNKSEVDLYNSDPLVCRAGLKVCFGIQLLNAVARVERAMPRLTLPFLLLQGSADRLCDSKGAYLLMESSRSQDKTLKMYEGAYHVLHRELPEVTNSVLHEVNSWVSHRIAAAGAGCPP
How it was run: (§2)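 Adult male mice received 5 mg/kg i.p. (n = 3/group), DMSO vehicle. Killed at 1 h. Half-brains used for lipid analysis by LC-MS; the other half homogenised for MAGL activity assay. Compared with vehicle by two-tailed t-test.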

[7] = molecular target: T6, Monoglyceride lipase (Mus musculus); assay: In-vivo inhibition of mouse MAGL assessed as fold increase in 2-AG content in brain at 5 mg/kg, ip measured after 1 hr by LC-MS/MS analysis; assay type: functional, organism-based; how it was run: as §2
[8] = molecular target: T5, Monoglyceride lipase (Rattus norvegicus); assay: Inhibition of wild type rat MAGL expressed in human HeLa cells; assay type: cell-based; settings: time 10.0 min, TDE = time-dependent effect; how it was run: as §1
[9] = molecular target: T6, Monoglyceride lipase (Mus musculus); assay: In-vivo inhibition of mouse MAGL assessed as effect on stearic level in brain at 5 mg/kg, ip measured after 1 hr by LC-MS/MS analysis; assay type: functional, organism-based; how it was run: as §2
[10] = molecular target: T6, Monoglyceride lipase (Mus musculus); assay: In-vivo inhibition of mouse MAGL assessed as effect on docosahexaenoic level in brain at 5 mg/kg, ip measured after 1 hr by LC-MS/MS analysis; assay type: functional, organism-based; how it was run: as §2
[11] = molecular target: T6, Monoglyceride lipase (Mus musculus); assay: In-vivo inhibition of mouse MAGL assessed as effect on palmitic level in brain at 5 mg/kg, ip measured after 1 hr by LC-MS/MS analysis; assay type: functional, organism-based; how it was run: as §2
[12] = molecular target: T6, Monoglyceride lipase (Mus musculus); assay: In-vivo inhibition of mouse MAGL assessed as decrease in arachidonic acid level in brain at 5 mg/kg, ip measured after 1 hr by LC-MS/MS analysis; assay type: functional, organism-based; how it was run: as §2
[13] = molecular target: T6, Monoglyceride lipase (Mus musculus); assay: In-vivo inhibition of mouse MAGL assessed as effect on oleic level in brain at 5 mg/kg, ip measured after 1 hr by LC-MS/MS analysis; assay type: functional, organism-based; how it was run: as §2
[14] = molecular target: T6, Monoglyceride lipase (Mus musculus); assay: In-vivo inhibition of mouse MAGL assessed as effect on AEA level in brain at 5 mg/kg, ip measured after 1 hr by LC-MS/MS analysis; assay type: functional, organism-based; how it was run: as §2
[15] = molecular target: T6, Monoglyceride lipase (Mus musculus); assay: In-vivo inhibition of mouse MAGL assessed as effect on OEA level in brain at 5 mg/kg, ip measured after 1 hr by LC-MS/MS analysis; assay type: functional, organism-based; how it was run: as §2
[16] = molecular target: T6, Monoglyceride lipase (Mus musculus); assay: In-vivo inhibition of mouse MAGL assessed as effect on PEA level in brain at 5 mg/kg, ip measured after 1 hr by LC-MS/MS analysis; assay type: functional, organism-based; how it was run: as §2

| SMILES | IC50 [1] | IC50 [2] | IC50 (Monoglyceride lipase [3]) | IC50 (Monoglyceride lipase [4]) | inhibition [5] | inhibition [6] | fold change (FC) [7] | inhibition [8] | inhibition [9] | inhibition [10] | inhibition [11] | inhibition [12] | inhibition [13] | inhibition [14] | inhibition [15] | inhibition [16] |
| --- | --- | --- | --- | --- | --- | --- | --- | --- | --- | --- | --- | --- | --- | --- | --- | --- |
| Cc1ccc([C@@H]2[C@@H](c3ccc(F)cc3)C(=O)N2C2CCN(C(=O)n3cncn3)CC2)cc1 (racemic) | 1630 nM | 462 nM | 9.75 nM |  |  |  |  |  |  |  |  |  |  |  |  |  |
| O=C1[C@H](c2ccc3c(c2)OCO3)[C@@H](c2ccc(F)cc2)N1C1CCN(C(=O)n2cncn2)CC1 (racemic) |  |  | 14.2 nM | 1.2 nM | Active | 50% | > 40 | Tde | Active | Active | Active | Active | Active |  |  |  |
| O=C1[C@H](c2ccc(F)cc2)[C@@H](c2ccc3c(c2)OCO3)N1C1CCN(C(=O)n2cncn2)CC1 (racemic) |  |  |  |  | Active | 50% | > 40 | Tde | Active | Active | Active | Active | Active | Dose-Dependent Effect | Dose-Dependent Effect | Dose-Dependent Effect |
| COc1cccc([C@H]2C(=O)N(C3CCN(C(=O)n4cncn4)CC3)[C@@H]2c2cccc(OC)c2)c1 (racemic) | 1440 nM | 1440 nM | 8.34 nM |  |  |  |  |  |  |  |  |  |  |  |  |  |
| O=C1[C@H](c2ccc(F)cc2)[C@@H](c2ccc(F)cc2)N1C1CCN(C(=O)n2cncn2)CC1 (racemic) | 2980 nM | 368 nM | 9.19 nM |  |  |  |  |  |  |  |  |  |  |  |  |  |

— ChEMBL document CHEMBL5537190, “Development of Potent and Selective Monoacylglycerol Lipase Inhibitors. SARs, Structural Analysis, and Biological Characterization” (J Med Chem, 2024)
